Compound activity (PubChem)
Compounds with a hit are over-represented: about 1.7% of the library has one in this group of screens.
ZTA counter = counter-screen for EBNA-1 inhibitors: inhibitors of Epstein-Barr virus ZTA; 320,000 compounds, 0.15% hits; P03206; inhibition, % at 11 µM; AID 2234; ZTA-DNA binding, fluorescence polarization; in the data active = inhibition above about 33%
Target sequence (P03206 whole entry, looked up): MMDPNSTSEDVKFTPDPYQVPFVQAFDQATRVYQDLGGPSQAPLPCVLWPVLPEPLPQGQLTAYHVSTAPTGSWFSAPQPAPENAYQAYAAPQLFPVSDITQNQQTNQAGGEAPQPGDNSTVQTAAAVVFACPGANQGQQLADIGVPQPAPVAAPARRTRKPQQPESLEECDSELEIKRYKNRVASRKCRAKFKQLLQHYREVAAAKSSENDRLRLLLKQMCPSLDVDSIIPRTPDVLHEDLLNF
Apaf-1 inh = blocks human Apaf-1 apoptosome activity; AID 489030; reconstituted apoptosome caspase-3 activity, DEVD-Rh110 fluorescence; O14727; inhibition, % at 20 µM; 330,000 compounds, 0.71% hits; active = inhibition of at least 40% at 20 µM;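 note: plate controls were DMSO wells for no effect and DEVD-CHO caspase inhibitor wells for full effect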
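Medium: Hepes buffer, pH 7.5 / System: biochemical Apaf-1 apoptosome reconstitution / Measured by: Rh110 fluorescence, excitation 480 nm, emission 540 nm / Times: compound with Apaf-1, dATP, procaspase-3 30 min, then 50 min reaction, room temperature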
EBNA-1 inhibitor = blocks EBNA-1 binding to DNA; EBNA-1 DNA binding, fluorescence polarization; inhibition, % at 14.8 µM; 300,000 compounds, 0.34% hits; in the data active = inhibition above about 28%
PREPL inhibitor = inhibitors of human prolyl oligopeptidase-like enzyme PREPL; recombinant PREPL, fluorescence polarization activity-based probe; inhibition, % at 5.96 µM; 320,000 compounds, 0.68% hits; AID 2751;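 note: 0% = enzyme with DMSO and 100% = wells lacking enzyme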
UBC13 inh = human UBC13 polyubiquitination inhibition. P61088. UBC13 polyubiquitin chain formation, TR-FRET. inhibition, % at 20 µM. 330,000 compounds, 0.47% hits. AID 485273; in the data active = inhibition above about 45%, passing the limit was not always enough
Target sequence (P61088 whole entry, looked up): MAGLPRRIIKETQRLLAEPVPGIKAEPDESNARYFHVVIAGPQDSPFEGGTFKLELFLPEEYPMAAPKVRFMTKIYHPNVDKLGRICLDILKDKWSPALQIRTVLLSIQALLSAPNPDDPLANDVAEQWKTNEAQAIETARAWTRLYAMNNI
PREPL confirm = confirmation of human PREPL enzyme inhibitors. recombinant PREPL, fluorescence polarization activity probe. 2,000 compounds, 67% hits. shares compounds with PREPL inhibitor. AID 2803. inhibition, % at 5.96 µM;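 note: 0% = protein with DMSO and 100% = wells lacking protein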
Starred values were filed as active, the others as inactive; ? = inconclusive; · = no result given. Cut-off read from the data, not from the text of the source, unless noted: active = inhibition above about 43%; inactive = the rest.

SMILES	ZTA counter	Apaf-1 inh	EBNA-1 inhibitor	PREPL inhibitor	UBC13 inh	PREPL confirm
CCc1ccccc1NC(=S)NC1CC2CCC(C1)N2Cc1ccc(F)cc1 (stereo not given)	3	5	9	18	4	·
O=C(NC1CC1)C1=C[C@@H](c2ccc(C(F)(F)F)cc2)C[C@@H](OCc2ccc(CO)cc2)O1	-7	12	-2	47*	6	42
Cn1c(N)c(C(=O)COC(=O)/C=C/c2cccc(F)c2)c(=O)n(C)c1=O	1	0	·	44*	3	40
COc1ccc(-c2cc(=O)[nH][nH]2)cc1	-5	17	7	-8	-10	·
CC(C)(C)[C@@H]1COC(=O)[C@@H](Cc2ccc(F)cc2)CC/C=C\C[C@@H](CC(=O)N(CCO)Cc2ccccc2)C(=O)N1	·	21	·	55*	6	50*
CCO[C@H]1OC(C(=O)N2CCOCC2)=C[C@@H](c2ccc(C(F)(F)F)cc2)[C@@H]1CCCO	2	0	2	8	-1	·
COc1ccc(OC)c(S(=O)(=O)n2nc(-c3ccccc3)cc2N)c1	4	9	-1	2	0	·
C#CCOCCOCCOCCNc1nc(N2CCN(C(=O)[C@H](CCCCN)n3cc([C@@H](N)CO)nn3)CC2)nc(N2CCN(C(=O)[C@H](Cc3cc4ccccc4[nH]3)n3cc([C@@H](N)CC(C)C)nn3)CC2)n1	-1	-6	10	52*	100*	51*
Cc1cc(/C=N/NC(N)=S)c(C)n1-c1ccc(Br)cc1	-6	2	9	54*	-5	45*
COc1ccccc1Nc1c2c(nc3ccc(N)cc13)CCCC2	0	9	-5	44*	-9	27
O=C1CC(N2CCC(c3nc4ccccc4[nH]3)CC2)C(=O)N1c1ccccc1F (stereo not given)	2	-3	6	5	4	·
COc1ccc(NC(=O)N2CCN(c3ccc([N+](=O)[O-])cc3)CC2)cc1OC	5	10	1	46*	-27	56*
COc1ccc(C2C(C(C)=O)=C(C)Nc3ncnn32)cc1OC (stereo not given)	-4	-5	-6	-3	1	·
CCOC(=O)c1c(-c2ccc(-c3ccccc3)cc2)csc1NC(=O)C1C2CCC(O2)C1C(=O)O (stereo not given)	14	20	10	51*	-14	55*
O=[N+]([O-])c1ccc2c(c1)C(N1CCOCC1)/C(=C/COc1ccc(F)cc1)O2 (stereo not given)	-11	18	-15	48*	-5	36
O=C(O)c1cc(O)c2c(c1)[C@H]([C@H]1c3cc(C(=O)O)cc(O)c3C(=O)c3c(O[C@@H]4O[C@H](CO)[C@@H](O)[C@H](O)[C@H]4O)cccc31)c1cccc(OC3O[C@H](CO)[C@@H](O)[C@H](O)[C@H]3O)c1C2=O (stereo not given in full)	14	89*	94*	105*	?	92*
Cc1cc(C)cc(NC(=O)c2ccc(CSc3nnnn3C)cc2)c1	-29	6	-4	5	6	·
Nc1nc(-c2ccccc2)c(N=Nc2cccc3ccccc23)s1	-14	15	-8	15	-81	·
CC1CC(C)CN(C(=O)c2ccc3c(c2NCCO)C(=O)c2ccccc2C3=O)C1 (stereo not given)	5	24	4	56*	-263	58*
CCN(CC)c1nc2c3c(nc4c(c3c1C#N)CC(=O)N4c1ccc(Cl)cc1)NC(C)=N2	6	17	0	66*	-62	65*
c1cnc2ccc3ncccc3c2c1	-3	6	-13	11	-8	·
NNC(=O)c1oc2nc(-c3cccs3)cc(-c3ccco3)c2c1N	0	25	-2	62*	-54	65*
CCC[C@@H](CNC)NC[C@H](Cc1ccccc1)NCCCCc1ccccc1	-5	-1	4	18	36	·
Cc1sc(NC(=O)c2ccccc2)c(C(c2ccc(Cl)cc2)N2CCN(CCO)CC2)c1C (stereo not given)	1	21	3	48*	31	41
Cc1cccc(OCC(=O)Nc2ccc(N3CCN(C(=O)c4ccccc4)CC3)cc2)c1	15	7	10	55*	5	58*
N#CCCN(CCC#N)C(=O)C1c2ccccc2Oc2ccccc21	-9	-7	-7	82*	1	5
CCN(CC)C(=O)Cn1cc(/C=C(\C#N)C(=O)NC2CC2)c2ccccc21	-2	-2	-10	5	-15	·
CN1CCN(C(=S)NC(=O)c2cccc([N+](=O)[O-])c2)CC1	13	-4	-5	1	9	·
